From ChEMBL document CHEMBL3352730, “Synthesis and effects on cell viability of flavonols and 3-methyl ether derivatives on human leukemia cells” (Eur J Med Chem, 2014)
Calls of active or inactive are those of the source. The rule behind the calls is not given here.

How the values were obtained:
[1] = system: HL-60; experiment: Induction of cell cycle arrest in human HL60 cells assessed as accumulation at S phase at 1 uM after 12 hrs by propidium iodide staining based flow cytometry (reference value: 14.7 +/- 0.3%); assay type: functional
[2] = system: HL-60; experiment: Induction of cell cycle arrest in human HL60 cells assessed as accumulation at S phase at 3 uM after 48 hrs by propidium iodide staining based flow cytometry (reference value: 15.3 +/- 0.1%); assay type: functional
[3] = system: HL-60; experiment: Induction of cell cycle arrest in human HL60 cells assessed as accumulation at S phase at 10 uM after 48 hrs by propidium iodide staining based flow cytometry (reference value: 15.3 +/- 0.1%); assay type: functional
[4] = system: U-937; experiment: Induction of cell cycle arrest in human U937 cells assessed as accumulation at S phase at 1 uM after 24 hrs by propidium iodide staining based flow cytometry (reference value: 18.6 +/- 0.3%); assay type: functional
[5] = system: U-937; experiment: Induction of cell cycle arrest in human U937 cells assessed as accumulation at S phase at 3 uM after 24 hrs by propidium iodide staining based flow cytometry (reference value: 18.6 +/- 0.3%); assay type: functional
[6] = system: U-937; experiment: Induction of cell cycle arrest in human U937 cells assessed as accumulation at S phase at 10 uM after 48 hrs by propidium iodide staining based flow cytometry (reference value: 18.9 +/- 0.2%); assay type: functional
[7] = system: HL-60; experiment: Induction of cell cycle arrest in human HL60 cells assessed as accumulation at G2/M phase at 1 uM after 24 hrs by propidium iodide staining based flow cytometry (reference value: 22.5 +/- 0.9%); assay type: functional
[8] = system: HL-60; experiment: Induction of cell cycle arrest in human HL60 cells assessed as accumulation at subG1 phase at 1 uM after 12 hrs by propidium iodide staining based flow cytometry (reference value: 6.1 +/- 0.5%); assay type: functional
[9] = system: HL-60; experiment: Induction of cell cycle arrest in human HL60 cells assessed as accumulation at subG1 phase at 3 uM after 12 hrs by propidium iodide staining based flow cytometry (reference value: 6.1 +/- 0.5%); assay type: functional
[10] = system: U-937; experiment: Induction of cell cycle arrest in human U937 cells assessed as accumulation at subG1 phase at 3 uM after 12 hrs by propidium iodide staining based flow cytometry (reference value: 4.6 +/- 0.9%); assay type: functional
[11] = system: U-937; experiment: Induction of cell cycle arrest in human U937 cells assessed as accumulation at subG1 phase at 3 uM after 24 hrs by propidium iodide staining based flow cytometry (reference value: 3.9 +/- 0.8%); assay type: functional
[12] = system: U-937; experiment: Induction of cell cycle arrest in human U937 cells assessed as accumulation at G2/M phase at 1 uM after 12 hrs by propidium iodide staining based flow cytometry (reference value: 24.2 +/- 1.2%); assay type: functional
[13] = system: U-937; experiment: Induction of cell cycle arrest in human U937 cells assessed as accumulation at G2/M phase at 3 uM after 48 hrs by propidium iodide staining based flow cytometry (reference value: 19.1 +/- 1.1%); assay type: functional
[14] = system: MOLT-3; experiment: Effect on Bcl-2 expression in human MOLT3 cells by Western blotting method; assay type: functional, cell-based
In short: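 Cells were exposed to a range of compound concentrations and harvested at 24 h. Lysates were immunoblotted for caspase proforms and cleaved forms, and for Bcl-2 family proteins.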

[15] = system: HL-60; experiment: Induction of apoptosis in human HL60 cells assessed as increase in caspase 9 activity using LEHD-pNA substrate at 10 uM after 24 hrs; assay type: functional
In short: (§1)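 Cells were given 10 µM for 24 h. Lysates were assayed for cleavage of DEVD-pNA (caspase-3/7), IETD-pNA (caspase-8) and LEHD-pNA (caspase-9). Results are expressed as fold over control, from three independent experiments in triplicate.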

[16] = system: HL-60; experiment: Induction of apoptosis in human HL60 cells assessed as increase in caspase 8 activity using IETD-pNA substrate at 10 uM after 24 hrs; assay type: functional; in short: as §1
[17] = molecular target: MAP kinase p38 (Homo sapiens) (UniProt O15264+Q15759+Q16539+P53778); experiment: Increase in p38 MAPK phosphorylation in human HL60 cells at 10 to 30 uM after 2 to 6 hrs by Western blotting method; assay type: cell-based; conditions: HL-60
In short: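 HL-60 cells were incubated for a time course. Extracts were immunoblotted with phospho-specific antibodies for ERK 1/2, JNK/SAPK and p38MAPK. Membranes were then stripped and reprobed for the total kinases as loading controls.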

[18] = system: HL-60; experiment: Induction of apoptosis in human HL60 cells in presence of JNK/SAPK inhibitor SP600125 after 24 hrs by propidium iodide staining based flow cytometry; assay type: functional, cell-based
[19] = system: HL-60; experiment: Induction of apoptosis in human HL60 cells in presence of 10 uM MEK1/2 inhibitor U0126 after 24 hrs by propidium iodide staining based flow cytometry; assay type: functional
[20] = system: U-937; experiment: Cytotoxicity against human U937 cells at 30 uM incubated for 24 hrs followed of 0.5 ug/mL TRAIL exposure for 24 hrs by MTT assay; assay type: functional, cell-based
In short: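 U937 cells, MTT viability read-out. One arm received TRAIL at 0.5 µg/mL together with compound at 30 µM for 48 h. The other arm had compound for 24 h, then TRAIL for 24 h. Three independent experiments, each in triplicate.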

[21] = system: U-937; experiment: Induction of cell cycle arrest in human U937 cells assessed as accumulation at subG1 phase at 10 uM after 24 hrs by propidium iodide staining based flow cytometry (reference value: 3.9 +/- 0.8%); assay type: functional
[22] = system: U-937; experiment: Induction of cell cycle arrest in human U937 cells assessed as accumulation at subG1 phase at 3 uM after 48 hrs by propidium iodide staining based flow cytometry (reference value: 6.7 +/- 0.3%); assay type: functional
[23] = system: HL-60; experiment: Induction of cell cycle arrest in human HL60 cells assessed as accumulation at G1 phase at 10 uM after 12 hrs by propidium iodide staining based flow cytometry (reference value: 57.2 +/- 0.9%); assay type: functional
[24] = system: HL-60; experiment: Induction of cell cycle arrest in human HL60 cells assessed as accumulation at G1 phase at 3 uM after 24 hrs by propidium iodide staining based flow cytometry (reference value: 53 +/- 1.1%); assay type: functional
[25] = system: HL-60; experiment: Induction of cell cycle arrest in human HL60 cells assessed as accumulation at G1 phase at 3 uM after 48 hrs by propidium iodide staining based flow cytometry (reference value: 60.4 +/- 0.4%); assay type: functional
[26] = system: U-937; experiment: Induction of cell cycle arrest in human U937 cells assessed as accumulation at G1 phase at 1 uM after 12 hrs by propidium iodide staining based flow cytometry (reference value: 45.8 +/- 0.8%); assay type: functional
[27] = system: U-937; experiment: Induction of cell cycle arrest in human U937 cells assessed as accumulation at G1 phase at 10 uM after 24 hrs by propidium iodide staining based flow cytometry (reference value: 49.8 +/- 1.5%); assay type: functional
[28] = system: U-937; experiment: Induction of cell cycle arrest in human U937 cells assessed as accumulation at G1 phase at 3 uM after 48 hrs by propidium iodide staining based flow cytometry (reference value: 51.9 +/- 0.9%); assay type: functional
[29] = system: U-937; experiment: Induction of Bid processing in human U937 cells by Western blotting method

Q: For `O=c1c(O)c(-c2ccc(Br)cc2)oc2ccccc12`, which Activity [1] is on record?
A: The Activity was 15.6%.

Q: And the Activity [2]?
A: The Activity was 22.1%.

Q: And the Activity [3]?
A: Its Activity is 7.3%.

Q: And the Activity [4]?
A: Its Activity is 18.9%.

Q: And the Activity [5]?
A: The Activity was 24.7%.

Q: What about the Activity [6] of the same molecule?
A: Its Activity is 11.9%.

Q: What about the Activity [7] of the same molecule?
A: The Activity was 22.5%.

Q: What about the Activity [8] of the same molecule?
A: Its Activity is 5.6%.

Q: And the Activity [9]?
A: Its Activity is 6.3%.

Q: And the Activity [10]?
A: Its Activity is 3.1%.

Q: What about the Activity [11] of the same molecule?
A: Its Activity is 5.5%.

Q: And the Activity [12]?
A: The Activity was 25.1%.

Q: What about the Activity [13] of the same molecule?
A: The Activity was 19%.

Q: And the Activity [14]?
A: The Activity was “inactive”.

Q: And the “fold change (FC)” value [15]?
A: Its value is 1.8.

Q: What about the “fold change (FC)” value [16] of the same molecule?
A: Its value is 1.7.

Q: And the Activity [17]?
A: Its Activity is “Active”.

Q: And the Activity [18]?
A: The Activity was “Active”.

Q: What about the “fold change (FC)” value [19] of the same molecule?
A: The value was 2.

Q: And the Activity [20]?
A: The Activity was “Active”.

Q: What about the Activity [21] of the same molecule?
A: The Activity was 13.8%.

Q: What about the Activity [22] of the same molecule?
A: Its Activity is 16.3%.

Q: And the Activity [23]?
A: Its Activity is 58.2%.

Q: And the Activity [24]?
A: Its Activity is 50.1%.

Q: What about the Activity [25] of the same molecule?
A: The Activity was 40.4%.

Q: What about the Activity [26] of the same molecule?
A: The Activity was 45.8%.

Q: What about the Activity [27] of the same molecule?
A: Its Activity is 40.2%.

Q: What about the Activity [28] of the same molecule?
A: Its Activity is 38.5%.

Q: And the Activity [29]?
A: The Activity was “Active”.
